pIC50: −log10 of the molar value.
Columns and labels:
Drosophila melanogaster [1] = assay: Insecticidal activity against adult Drosophila melanogaster cultured on compound-treated corn media assessed as inhibition of flight at 200 ppm after 48 hr relative to control; type: functional
Procedure, shortened: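 Wild-type adult flies fed corn medium containing compound for 48 h. Flies ether-anesthetized for 2 min and glued by the abdomen to the arm of a computer-monitored flight mill; flown at 25 °C under natural light. Inhibition % = (1 − treated flight distance/untreated flight distance) × 100.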

Drosophila melanogaster [2] = assay: Larvicidal activity against Drosophila melanogaster at 200 ppm relative to control; type: functional
Procedure, shortened: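 One hundred wild-type eggs placed on 8 cm3 yeast/corn meal/agar medium containing compound at 200 ppm, dissolved in DMSO.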

Uncharacterized protein = molecular target: T1, Uncharacterized protein (Sus scrofa, UniProt I3LIR5); assay: Inhibition of Sus scrofa (pig) trehalase using trehaloase as substrate incubated for 15 min prior to substrate addition measured after 1.5 hr by spectrophotometric analysis
T1 sequence (I3LIR5 whole entry): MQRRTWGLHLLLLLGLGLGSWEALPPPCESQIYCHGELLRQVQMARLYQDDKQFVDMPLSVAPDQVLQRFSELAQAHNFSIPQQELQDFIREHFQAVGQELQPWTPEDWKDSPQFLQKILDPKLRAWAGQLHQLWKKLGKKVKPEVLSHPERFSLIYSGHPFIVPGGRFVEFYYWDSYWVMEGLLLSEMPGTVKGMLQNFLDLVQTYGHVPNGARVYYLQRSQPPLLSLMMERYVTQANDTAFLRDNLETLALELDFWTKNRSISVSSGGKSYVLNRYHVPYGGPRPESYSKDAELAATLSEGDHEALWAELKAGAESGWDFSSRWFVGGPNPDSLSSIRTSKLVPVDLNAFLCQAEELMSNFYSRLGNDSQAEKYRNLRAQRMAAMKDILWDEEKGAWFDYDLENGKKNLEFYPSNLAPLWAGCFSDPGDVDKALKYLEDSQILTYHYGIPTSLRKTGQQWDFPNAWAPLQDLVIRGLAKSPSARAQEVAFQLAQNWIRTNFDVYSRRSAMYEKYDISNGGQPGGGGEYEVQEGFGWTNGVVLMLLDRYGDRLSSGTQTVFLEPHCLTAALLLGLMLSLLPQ
Procedure, shortened: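 Porcine trehalase (1.08 µg) in […], pH 5.5, preincubated with compound in DMSO for 15 min at 37 °C. […] added, then incubated 1.5 h at 37 °C. Stopped with Ba(OH)2/Zn(OH)2 and centrifuged. Glucose measured by glucose oxidase/peroxidase/ABTS (30 min, room temperature), A660, against a glucose standard curve. At least 5 concentrations; expressed as pIC50.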

Trehalase = molecular target: T2, Trehalase (Bombyx mori, UniProt P32358); assay: Inhibition of Bombyx mori trehalase
T2 sequence (P32358 whole entry): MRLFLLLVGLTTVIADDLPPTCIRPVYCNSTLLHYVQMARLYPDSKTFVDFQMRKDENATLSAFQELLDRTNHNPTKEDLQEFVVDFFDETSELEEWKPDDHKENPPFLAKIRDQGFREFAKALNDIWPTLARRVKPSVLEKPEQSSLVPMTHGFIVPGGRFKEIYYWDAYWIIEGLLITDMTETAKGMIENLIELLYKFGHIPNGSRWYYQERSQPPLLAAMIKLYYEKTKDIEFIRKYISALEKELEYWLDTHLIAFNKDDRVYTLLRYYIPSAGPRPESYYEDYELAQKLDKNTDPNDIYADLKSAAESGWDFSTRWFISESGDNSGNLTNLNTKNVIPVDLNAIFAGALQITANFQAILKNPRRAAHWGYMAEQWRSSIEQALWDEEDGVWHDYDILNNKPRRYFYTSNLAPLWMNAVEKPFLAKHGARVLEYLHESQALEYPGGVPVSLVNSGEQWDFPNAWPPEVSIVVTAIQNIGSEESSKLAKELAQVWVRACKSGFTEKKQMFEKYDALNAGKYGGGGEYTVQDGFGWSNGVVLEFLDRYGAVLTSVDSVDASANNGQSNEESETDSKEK

Q: Which results are given for `OCC1(CO)CO/C(=N\c2ccccc2F)N1`?
A: inhibition at 200 ppm (Drosophila melanogaster [1]): 30.7%; Activity (Drosophila melanogaster [2]): 45.2%; pIC50 (Uncharacterized protein): 4.12

Q: How did the inhibition at 200 ppm (Drosophila melanogaster [1]) turn out when `OCC1(CO)CS/C(=N\c2ccccc2F)N1` was run?
A: 45.4%

Q: What about the Activity (Drosophila melanogaster [2]) of the same compound?
A: 66.5%

Q: What about the pIC50 (Uncharacterized protein) of the same compound?
A: 3.08

Q: Which inhibition at 200 ppm (Drosophila melanogaster [1]) does the source give for `OCC1(CO)CS/C(=N\c2ccc(F)cc2F)N1` here?
A: 1.7%

Q: And the Activity (Drosophila melanogaster [2])?
A: 35.1%

Q: What about the pIC50 (Uncharacterized protein) of the same compound?
A: 2.21

Q: What does the source list for `OCC1(CO)CS/C(=N\c2ccc(F)cc2)N1`?
A: inhibition at 200 ppm (Drosophila melanogaster [1]): 37.2%; Activity (Drosophila melanogaster [2]): 60.4%; pIC50 (Uncharacterized protein): 3.24

Q: `OCC1(CO)CO/C(=N\c2ccc(F)cc2F)N1` was tested. Which inhibition at 200 ppm (Drosophila melanogaster [1]) did it give?
A: 2.7%

Q: What about the Activity (Drosophila melanogaster [2]) of the same compound?
A: 17.2%

Q: What about the pIC50 (Uncharacterized protein) of the same compound?
A: 3.05

Q: For `OCC1(CO)CS/C(=N\c2ccc(F)c(Cl)c2)N1`, which inhibition at 200 ppm (Drosophila melanogaster [1]) is on record?
A: 49.7%

Q: What about the Activity (Drosophila melanogaster [2]) of the same compound?
A: 76%

Q: And the pIC50 (Uncharacterized protein)?
A: 3.62

Q: Which inhibition at 200 ppm (Drosophila melanogaster [1]) does the source give for `OCC1(CO)CO/C(=N\c2ccc(F)c(Cl)c2)N1` here?
A: 37.2%

Q: And the Activity (Drosophila melanogaster [2])?
A: 65%

Q: And the pIC50 (Uncharacterized protein)?
A: 4.45

Q: What does the source list for `OCC1(CO)CS/C(=N\c2ccc(F)c(F)c2F)N1`?
A: inhibition at 200 ppm (Drosophila melanogaster [1]): 26.9%; Activity (Drosophila melanogaster [2]): 65.3%; pIC50 (Uncharacterized protein): 3.15

Q: With `OC[C@H]1O[C@H](NC2=N[C@@H]3[C@H](O2)[C@@H](O)[C@H](O)[C@]3(O)CO)[C@H](O)[C@@H](O)[C@@H]1O` [TREHAZOLIN] as the compound, how does the pIC50 (Trehalase) read?
A: 7.31

Q: How did the inhibition at 200 ppm (Drosophila melanogaster [1]) turn out when `OCC1(CO)CO/C(=N\c2ccc(F)cc2)N1` was run?
A: 35.7%

Q: What about the Activity (Drosophila melanogaster [2]) of the same compound?
A: 56.3%

Q: And the pIC50 (Uncharacterized protein)?
A: 3.58

Q: `OCC1(CO)CO/C(=N\c2ccc(F)c(F)c2F)N1` was tested. Which inhibition at 200 ppm (Drosophila melanogaster [1]) did it give?
A: 16.6%

Q: What about the Activity (Drosophila melanogaster [2]) of the same compound?
A: 50.4%

Q: What about the pIC50 (Uncharacterized protein) of the same compound?
A: 4.07
